ChEMBL document CHEMBL4680186, “New azole antifungals with a fused triazinone scaffold” (Eur J Med Chem, 2020)
Calls of active or inactive are those of the source. The rule behind the calls is not given here.

Experiments:
Rhizopus arrhizus [1] = assay: Antifungal activity against Rhizopus oryzae RHPOR1 assessed as reduction in microbial growth after 24 hrs by broth microdilution method; format: functional
Summary of the method: (§1)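 CLSI M38 broth microdilution in RPMI 1640 buffered to pH 7.0 with MOPS. Drugs were diluted in DMSO then medium; final range 0.032-16 mg/L. Conidia or sporangiospores came from 7-day potato dextrose agar cultures; diluted (2×) inocula were 0.9×10^4–4.7×10^4 CFU/mL. Incubation at 35 °C, read at 48 h except Zygomycetes at 24 h. MIC read visually as lowest concentration preventing 100% growth; duplicate.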

Rhizopus arrhizus [2] = assay: Antifungal activity against Rhizopus oryzae RHPOR2 assessed as reduction in microbial growth after 24 hrs by broth microdilution method; format: functional; summary of the method: as §1
Mucor circinelloides = assay: Antifungal activity against Mucor circinelloides MURI1 assessed as reduction in microbial growth after 24 hrs by broth microdilution method; format: functional; summary of the method: as §1
Fusarium sp. = assay: Antifungal activity against Fusarium sp. assessed as reduction in microbial growth […] by broth microdilution method; format: functional
Scedosporium apiospermum = assay: Antifungal activity against Scedosporium apiospermum SCAP1 assessed as reduction in microbial growth […] by broth microdilution method; format: functional
Candida albicans [3] = assay: Inhibition of sterol biosynthesis in Candida albicans CAAL93 assessed as ergosterol level at 10 ng/ml after 18 hrs by GC-MS analysis (reference value: 89.7%); format: functional; set-up: scale not given: the % may be the effect or the level left
Summary of the method: (§2)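 C. albicans CAAL93 blastospores were grown 18 h at 35 °C with stirring in 50 mL Sabouraud broth, with drug added before incubation. Cells were pelleted and saponified in ethanolic KOH at 80 °C for 60 min, and sterols extracted with hexane. Analysis by GC-MS (EI 70 eV, splitless injection at 250 °C, helium carrier); sterols identified by fragmentation pattern.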

Candida albicans [4] = assay: Inhibition of sterol biosynthesis in Candida albicans CAAL93 assessed as 14alpha-methylfecosterol level at 10 ng/ml after 18 hrs by GC-MS analysis relative to control; format: functional; set-up: scale not given: the % may be the effect or the level left; summary of the method: as §2
Candida albicans [5] = assay: Inhibition of sterol biosynthesis in Candida albicans CAAL93 assessed as ergostadienol level at 10 ng/ml after 18 hrs by GC-MS analysis (reference value: 1.6%); format: functional; set-up: scale not given: the % may be the effect or the level left; summary of the method: as §2
Candida albicans [6] = assay: Inhibition of sterol biosynthesis in Candida albicans CAAL93 assessed as lanosterol level at 10 ng/ml after 18 hrs by GC-MS analysis (reference value: 1.6%); format: functional; set-up: scale not given: the % may be the effect or the level left; summary of the method: as §2
Candida albicans [7] = assay: Inhibition of sterol biosynthesis in Candida albicans CAAL93 assessed as eburicol level at 10 ng/ml after 18 hrs by GC-MS analysis relative to control; format: functional; set-up: scale not given: the % may be the effect or the level left; summary of the method: as §2
Candida albicans [8] = assay: Inhibition of sterol biosynthesis in Candida albicans CAAL93 assessed as other sterols level at 10 ng/ml after 18 hrs by GC-MS analysis (Rvb < 1%); format: functional; set-up: scale not given: the % may be the effect or the level left; summary of the method: as §2
Candida albicans [9] = assay: Inhibition of sterol biosynthesis in Candida albicans CAAL93 assessed as zymosterol level at 1 ng/ml after 18 hrs by GC-MS analysis (reference value: 1.6%); format: functional; set-up: scale not given: the % may be the effect or the level left
Candida albicans [10] = assay: Inhibition of sterol biosynthesis in Candida albicans CAAL93 assessed as ergosterol level at 1 ng/ml after 18 hrs by GC-MS analysis (reference value: 89.7%); format: functional; set-up: scale not given: the % may be the effect or the level left
Candida albicans [11] = assay: Inhibition of sterol biosynthesis in Candida albicans CAAL93 assessed as fecosterol level at 1 ng/ml after 18 hrs by GC-MS analysis relative to control; format: functional; set-up: scale not given: the % may be the effect or the level left
Candida albicans [12] = assay: Inhibition of sterol biosynthesis in Candida albicans CAAL93 assessed as ergostadienol level at 1 ng/ml after 18 hrs by GC-MS analysis (reference value: 1.6%); format: functional; set-up: scale not given: the % may be the effect or the level left
Candida albicans [13] = assay: Inhibition of sterol biosynthesis in Candida albicans CAAL93 assessed as episterol level at 1 ng/ml after 18 hrs by GC-MS analysis (reference value: 2%); format: functional; set-up: scale not given: the % may be the effect or the level left
Candida albicans [14] = assay: Inhibition of sterol biosynthesis in Candida albicans CAAL93 assessed as lanosterol level at 1 ng/ml after 18 hrs by GC-MS analysis (reference value: 1.6%); format: functional; set-up: scale not given: the % may be the effect or the level left
Candida albicans [15] = assay: Inhibition of sterol biosynthesis in Candida albicans CAAL93 assessed as eburicol level at 1 ng/ml after 18 hrs by GC-MS analysis relative to control; format: functional; set-up: scale not given: the % may be the effect or the level left
Candida albicans [16] = assay: Inhibition of sterol biosynthesis in Candida albicans CAAL93 assessed as other sterols level at 1 ng/ml after 18 hrs by GC-MS analysis (Rvb < 1%); format: functional; set-up: scale not given: the % may be the effect or the level left
Candida albicans [17] = assay: Inhibition of ergosterol biosynthesis in Candida albicans CAAL93 at 1 ng/ml after 18 hrs by GC-MS analysis relative to control; format: functional
Candida albicans [18] = assay: Inhibition of ergosterol biosynthesis in Candida albicans CAAL93 at 10 ng/ml after 18 hrs by GC-MS analysis relative to control; format: functional
Candida albicans [19] = assay: Inhibition of ergosterol biosynthesis in Candida albicans CAAL93 after 18 hrs by GC-MS analysis; format: functional; conditions: dose 1-10 ng/ml
[20] = Toxicity in CRL:WI rat assessed as mortality at 300 mg/kg, po up to 14 days; format: organism-based; conditions: in vivo, 336 h, time <=14 day
Summary of the method: (§3)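 Acute oral toxicity in rats: single gavage dose of 300 mg/kg bw (two groups). Behaviour, body weight change, toxicity signs and mortality were recorded at 30 min, 1, 2, 4 and 6 h after dosing, then daily for 14 days.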

[21] = Toxicity in CRL:WI rat assessed as hunched back at 300 mg/kg, po up to 14 days; format: organism-based; conditions: in vivo, 336 h, time <=14 day; summary of the method: as §3
[22] = Toxicity in CRL:WI rat assessed as behavioral changes at 300 mg/kg, po up to 14 days; format: organism-based; conditions: in vivo, 336 h, time <=14 day; summary of the method: as §3
[23] = Toxicity in CRL:WI rat assessed as weight gain at 300 mg/kg, po up to 14 days; format: organism-based; conditions: in vivo, 336 h, time <=14 day; summary of the method: as §3
Candida albicans [24] = assay: Antifungal activity against Candida albicans CAAL93 infected in Swiss mouse assessed as survival at 10 mg/kg, po after 14 days relative to control; format: functional; conditions: 336 h, time 14 day
Summary of the method: (§4)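 Swiss mice (~25 g) immunosuppressed with prednisolone 30 mg/kg s.c. one day before challenge; day 0 i.v. infection with C. albicans blastoconidia (5.10⁶ yeast/mL, 100 µL). Oral dosing 1 h post-infection, once daily for 5 days, 10 mg/kg (CAAL93) or 15 mg/kg (DSY292), vehicle 40% DMSO/25% Tween80/35% olive oil. Mice given 50% grapefruit juice ad libitum. Survival followed 14 days (log-rank Mantel-Cox).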

Candida albicans [25] = assay: Antifungal activity against Candida albicans CAAL93 infected in Swiss mouse assessed as reduction in kidney fungal burden at 10 mg/kg, po after 14 days; format: functional, organism-based; conditions: time 14.0 day
Candida albicans [26] = assay: Antifungal activity against Candida albicans DSY292 harboring Erg1l G464S/R467K/Y132 mutant infected in Swiss mouse assessed as survival at 15 mg/kg, po after 10 days; format: functional, organism-based; conditions: time 10.0 day; summary of the method: as §4
Candida albicans [27] = assay: Antifungal activity against Candida albicans DSY292 harboring Erg1l G464S/R467K/Y132 infected in Swiss mouse assessed as reduction in kidney fungal burden at 10 mg/kg, po after 14 days; format: functional, organism-based; conditions: time 14.0 day
[28] = system: Pichia kudriavzevii (Candida krusei); assay: Antifungal activity against fluconazole-resistant Candida krusei CAKR7 assessed as reduction in microbial growth after 24 hrs by resazurin staining based spectrofluorometric method; conditions: CAKR7, 24 h
[29] = system: Pichia kudriavzevii (Candida krusei); assay: Antifungal activity against fluconazole-resistant Candida krusei CAKR8 assessed as reduction in microbial growth after 24 hrs by resazurin staining based spectrofluorometric method; conditions: CAKR8, 24 h

**Q.** Which results are given for COc1ccc(-c2cc3cnn([C@H](C)[C@](O)(Cn4cncn4)c4ccc(F)cc4F)c(=O)n3c2)cc1?
**A.** MIC (Rhizopus arrhizus [1]): 0.0625 µg/mL; MIC (Rhizopus arrhizus [2]): 0.094 µg/mL; MIC (Mucor circinelloides): 0.19 µg/mL; MIC (Fusarium sp.): > 16 µg/mL; MIC (Scedosporium apiospermum): 3 µg/mL; Activity (Candida albicans [3]): 42%; Activity (Candida albicans [4]): 3.6%; Activity (Candida albicans [5]): 1.1%; Activity (Candida albicans [6]): 25.2%; Activity (Candida albicans [7]): 23.1%; Activity (Candida albicans [8]): 5%; Activity (Candida albicans [9]): 3.3%; Activity (Candida albicans [10]): 61%; Activity (Candida albicans [11]): 3.2%; Activity (Candida albicans [12]): 3.7%; Activity (Candida albicans [13]): 11%; Activity (Candida albicans [14]): 7.7%; Activity (Candida albicans [15]): 1.8%; Activity (Candida albicans [16]): 8.3%; inhibition (Candida albicans [17]): 32%; inhibition (Candida albicans [18]): 53%; inhibition (Candida albicans [19]): Dose-dependent effect; Activity [20]: Non-Toxic; Activity [21]: Toxic; Activity [22]: Toxic; Activity [23]: Non-Toxic; survival at 10 mg/kg (Candida albicans [24]): 100%; Activity (Candida albicans [25]): Active; Survival (Candida albicans [26]): Active; Activity (Candida albicans [27]): Active; MIC [28]: 0.062 µg/mL; MIC [29]: 0.081 µg/mL
